In ChEMBL document CHEMBL4376899, “Structure-Based Stabilization of Non-native Protein-Protein Interactions of Coronavirus Nucleocapsid Proteins in Antiviral Drug Design” (J Med Chem, 2020):
Active and inactive are the calls of the source. The rule behind the calls is not given here.

How the values were obtained:
[1] = Cytotoxicity in African green monkey Vero E6 cells incubated for 48 hrs by neutral red uptake assay; assay type: cell-based, Vero C1008; details: chlorocebus sabaeus
Vero C1008 [2] = assay: Antiviral activity against HCoV EMC/2012 infected in African green monkey Vero E6 cells assessed as reduction in viral replication at 100 uM incubated for 48 hrs by RT-qPCR analysis; assay type: functional; details: Human betacoronavirus 2c EMC/2012
[3] = test system: Middle East respiratory syndrome-related coronavirus; assay: Binding affinity to N-terminal domain of MERS-CoV nucleocapsid protein assessed as radius of gyration at 440 uM by SAXS analysis (reference value: 58 angstrom)
Vero C1008 [4] = assay: Antiviral activity against HCoV EMC/2012 infected in African green monkey Vero E6 cells assessed as reduction in viral titer at 100 uM incubated for 48 hrs by crystal violet staining based viral plaque assay; assay type: functional; details: Human betacoronavirus 2c EMC/2012
Vero C1008 [5] = assay: Inhibition of nucleocapsid protein expression in HCoV EMC/2012 infected in African green monkey Vero E6 cells at 100 uM by immunofluorescence microscopy; assay type: functional; details: Human betacoronavirus 2c EMC/2012
[6] = test system: Middle East respiratory syndrome-related coronavirus; assay: Binding affinity to N-terminal domain of MERS-CoV nucleocapsid protein assessed as interaction with W43 pocket at 10 uM incubated for 1 hr by fluorescence spectral analysis
Summary of the method: (§1)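 1 μM N protein was incubated with 10 μM compound or buffer at 4 °C for 1 h in 50 mM Tris-HCl (pH 8.3), 150 mM NaCl. Tryptophan fluorescence was excited at 280 nm and emission scanned over 300–400 nm.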

Vero C1008 [7] = assay: Induction of intracellular nucleocapsid protein aggregation in HCoV EMC/2012 infected in African green monkey Vero E6 cells at 50 uM by immunofluorescence microscopy; assay type: cell-based; details: Human betacoronavirus 2c EMC/2012
Vero C1008 [8] = assay: Antiviral activity against HCoV EMC/2012 infected in African green monkey Vero E6 cells assessed as reduction in viral titer at 50 uM incubated for 48 hrs by crystal violet staining based viral plaque assay; assay type: functional; details: Human betacoronavirus 2c EMC/2012
[9] = test system: Middle East respiratory syndrome-related coronavirus; assay: Binding affinity to N-terminal domain of MERS-CoV nucleocapsid protein assessed as maximum dimension at 440 uM by SAXS analysis (reference value: 207 angstrom)
[10] = Antiviral activity against HCoV EMC/2012 infected in African green monkey Vero E6 cells assessed as reduction in viral replication at 50 uM incubated for 48 hrs by RT-qPCR analysis; assay type: functional, Human betacoronavirus 2c EMC/2012, Vero C1008; set-up: scale not given: the % may be the effect or the level left
[11] = test system: Middle East respiratory syndrome-related coronavirus; assay: Antiviral activity against MERS-CoV infected in African green monkey Vero E6 cells incubated for 48 hrs by neutral red uptake assay; assay type: functional, organism-based; details: Vero C1008, 48 h
[12] = test system: Middle East respiratory syndrome-related coronavirus; assay: Binding affinity to N-terminal domain of MERS-CoV nucleocapsid protein assessed as induction of blue shift in fluorescence spectrum at 10 uM incubated for 1 hr by fluorescence spectral analysis; summary of the method: as §1
[13] = Therapeutic index, ratio of CC50 for cytotoxicity in African green monkey VeroE6 cells incubated for 48 hrs by neutral red uptake assay to EC50 for antiviral activity against MERS-CoV infected in African green monkey Vero E6 cells incubated for 48 hrs by neutral red uptake assay; assay type: toxicity, cell-based, Vero C1008; details: read-out: Ratio CC50/EC50
[14] = test system: Middle East respiratory syndrome-related coronavirus; assay: Binding affinity to N-terminal domain of MERS-CoV nucleocapsid protein assessed as denaturation melting temperature at 10 uM incubated for 1 hr by fluorescent thermal stability assay (reference value: 42 degC)

Row | Compound | CC50 at 48 h [1] [µM] | Activity (Vero C1008 [2]) | Activity [3] [Angstrom] | Activity (Vero C1008 [4]) | inhibition (Vero C1008 [5]) | Activity [6] | Activity (Vero C1008 [7]) | Activity (Vero C1008 [8]) | Activity [9] [Angstrom] | Activity [10] [%] | EC50 [11] [µM] | Activity [12] | selectivity ratio at 48 h [13] | Tm [14] [°C]
1 | CN(C)Cc1c[nH]c2ccc(OCc3ccccc3)cc12 | 805 | Active | 65 | Active | Active | Active | Active | Active | 230 | 40 | 32.1 | Active | 25.1 | 45
2 | O=C(OCc1ccccc1)N1c2ccccc2CC1CO (stereo not given) | 460 |  |  |  |  | Active |  |  |  |  | > 100 |  |  | 
3 | CCc1cccc2c3c([nH]c12)C(CC)(CC(=O)O)OCC3 (stereo not given) [ETODOLAC] | 570 |  |  |  |  | Active |  |  |  |  | > 100 |  |  | 
